In ChEMBL document CHEMBL1132958, “Design of monocyclic (1-3) and dicyclic (1-3/4-10) gonadotropin releasing hormone (GnRH) antagonists” (J Med Chem, 2000):
The source made the active and inactive calls. The calls are words filed in the database; no cut-off is given here.

Assays:
Rattus norvegicus [1] = assay: Evaluated for number of rats ovulating in an in vivo anti-ovulatory assay at dose (25 microg); 5/6; assay type: functional, organism-based
Rattus norvegicus [2] = assay: Evaluated for number of rats ovulating in an in vivo anti-ovulatory assay at dose (100 microg); 6/11; assay type: functional, organism-based
Rattus norvegicus [3] = assay: Evaluated for number of rats ovulating in an in vivo anti-ovulatory assay at dose(1000 microg); 7/8; assay type: functional, organism-based
Rattus norvegicus [4] = assay: Evaluated for number of rats ovulating in an in vivo anti-ovulatory assay at dose(50 microg); 1/4; assay type: functional, organism-based
Rattus norvegicus [5] = assay: Evaluated for number of rats ovulating in an in vivo anti-ovulatory assay at dose(100 microg); 0/5; assay type: functional, organism-based
Rattus norvegicus [6] = assay: Evaluated for number of rats ovulating in an in vivo anti-ovulatory assay at dose (250 microg); 0/6; assay type: functional, organism-based
Rattus norvegicus [7] = assay: Evaluated for number of rats ovulating in an in vivo anti-ovulatory assay at dose (100 microg); 2/9; assay type: functional, organism-based
Rattus norvegicus [8] = assay: Evaluated for number of rats ovulating in an in vivo anti-ovulatory assay at dose (25 microg); 0/6; assay type: functional, organism-based
Rattus norvegicus [9] = assay: Evaluated for number of rats ovulating in an in vivo anti-ovulatory assay at dose (10 microg); 10/10; assay type: functional, organism-based
Rattus norvegicus [10] = assay: Evaluated for number of rats ovulating in an in vivo anti-ovulatory assay at dose (1000 microg); 3/8; assay type: functional, organism-based
[11] = target: T1, Gonadotropin-releasing hormone receptor (Rattus norvegicus, UniProt P30969); assay: Competitive radioligand binding assay for rat Gonadotropin-releasing hormone receptor cells stably transfected in human HEK293
T1 sequence (P30969 whole entry): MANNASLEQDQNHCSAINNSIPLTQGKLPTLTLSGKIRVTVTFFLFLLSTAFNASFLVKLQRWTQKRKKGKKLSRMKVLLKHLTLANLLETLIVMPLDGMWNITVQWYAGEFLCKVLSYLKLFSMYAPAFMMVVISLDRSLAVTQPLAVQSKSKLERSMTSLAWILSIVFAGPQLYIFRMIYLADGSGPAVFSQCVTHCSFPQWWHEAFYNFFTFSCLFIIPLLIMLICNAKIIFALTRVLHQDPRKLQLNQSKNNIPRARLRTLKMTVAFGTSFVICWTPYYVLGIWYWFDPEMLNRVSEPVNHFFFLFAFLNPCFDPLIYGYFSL
Outline: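 Membranes from HEK-293 cells stably expressing rat GnRH receptor (5% sucrose homogenate; nuclei removed at 3000g, membranes pelleted at 20000g, 4 °C), 7 µg protein in 10 mM Hepes pH 7.5, 150 mM NaCl, 0.1% BSA. Competitor at varying concentrations vs des-Gly10-[125I-Tyr5,DAla6,NMeLeu7,Pro9-NHEt]GnRH (~100 000 cpm), 90 min; PEI-coated GF/C filtration, PBS wash, γ counting. Ki by nonlinear least-squares fit; ≥3 independent experiments, mean ± SEM.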

Rattus norvegicus [12] = assay: Evaluated for number of rats ovulating in an in vivo anti-ovulatory assay at dose (500 microg); 7/8; assay type: functional, organism-based
Rattus norvegicus [13] = assay: Evaluated for number of rats ovulating in an in vivo anti-ovulatory assay at dose(25 microg); 3/4; assay type: functional, organism-based
Rattus norvegicus [14] = assay: Evaluated for number of rats ovulating in an in vivo anti-ovulatory assay at dose(50 microg); 0/6; assay type: functional, organism-based
Rattus norvegicus [15] = assay: Evaluated for number of rats ovulating in an in vivo anti-ovulatory assay at dose (250 microg); 5/9; assay type: functional, organism-based
Rattus norvegicus [16] = assay: Evaluated for number of rats ovulating in an in vivo anti-ovulatory assay at dose (500 microg); 4/8; assay type: functional, organism-based

For `CC(=O)N[C@H]1CC(=O)NCCCC(=O)N[C@@H](C(=O)N[C@@H](CO)C(=O)N[C@@H](Cc2ccc(O)cc2)C(=O)N[C@H](Cc2ccc3ccccc3c2)C(=O)N[C@H](CC(C)C)C(=O)N[C@@H](CCCN=C(N)N)C(=O)N2CCC[C@H]2C(=O)N[C@H](C)C(N)=O)CNC(=O)[C@@H](Cc2ccc(Cl)cc2)NC1=O`, the Activity (Rattus norvegicus [1]) was “inactive” and the Activity (Rattus norvegicus [2]) was “Weak activity”.

For `CC(=O)N[C@H]1CC(=O)N[C@H](C(=O)N[C@@H](CO)C(=O)N[C@@H](Cc2ccc(O)cc2)C(=O)N[C@H](Cc2ccc3ccccc3c2)C(=O)N[C@H](CC(C)C)C(=O)N[C@@H](CCCN=C(N)N)C(=O)N2CCC[C@H]2C(=O)N[C@H](C)C(N)=O)CNC(=O)[C@@H](Cc2ccc(Cl)cc2)NC1=O`, the Activity (Rattus norvegicus [3]) was “inactive”.

With `CC(=O)N[C@H]1CCC(=O)N[C@@H](C(=O)N[C@@H](CO)C(=O)N[C@@H](Cc2ccc(O)cc2)C(=O)N[C@H](Cc2ccc3ccccc3c2)C(=O)N[C@H](CC(C)C)C(=O)N[C@@H](CCCN=C(N)N)C(=O)N2CCC[C@H]2C(=O)N[C@H](C)C(N)=O)CCCCNC(=O)[C@@H](Cc2ccc(Cl)cc2)NC1=O` the Activity (Rattus norvegicus [4]) was “Active” and the Activity (Rattus norvegicus [5]) was “Active”.

With `CC(=O)N[C@H]1CC(=O)N[C@@H](C)C(=O)N[C@@H](C(=O)N[C@@H](CO)C(=O)N[C@@H](Cc2ccc(O)cc2)C(=O)N[C@H](Cc2ccc3ccccc3c2)C(=O)N[C@H](CC(C)C)C(=O)N[C@@H](CCCN=C(N)N)C(=O)N2CCC[C@H]2C(=O)N[C@H](C)C(N)=O)CCCNC(=O)[C@@H](Cc2ccc(Cl)cc2)NC1=O` the Activity (Rattus norvegicus [6]) was “Active” and the Activity (Rattus norvegicus [7]) was “Weak activity”.

With `CC(=O)N[C@H]1CC(=O)NCC(=O)N[C@@H](C(=O)N[C@@H](CO)C(=O)N[C@@H](Cc2ccc(O)cc2)C(=O)N[C@H](Cc2ccc3ccccc3c2)C(=O)N[C@H](CC(C)C)C(=O)N[C@@H](CCCN=C(N)N)C(=O)N2CCC[C@H]2C(=O)N[C@H](C)C(N)=O)CCCNC(=O)[C@@H](Cc2ccc(Cl)cc2)NC1=O` the Activity (Rattus norvegicus [8]) was “Active” and the Activity (Rattus norvegicus [9]) was “inactive”.

For `CC(=O)NC1CCCNC(=O)CCNC(=O)C[C@@H](C(=O)N[C@@H](CO)C(=O)N[C@@H](Cc2ccc(O)cc2)C(=O)N[C@H](Cc2ccc3ccccc3c2)C(=O)N[C@H](CC(C)C)C(=O)NC(CCCN=C(N)N)C(=O)N2CCC[C@H]2C(=O)N[C@H](C)C(N)=O)NC(=O)[C@@H](Cc2ccc(Cl)cc2)NC1=O` (stereo in doubt), the Activity (Rattus norvegicus [10]) was “Weak activity” and the Ki [11] was 2.2 nM.

`CC(=O)N[C@H]1CC(=O)N[C@@H](C)C(=O)N[C@@H](C(=O)N[C@@H](CO)C(=O)N[C@@H](Cc2ccc(O)cc2)C(=O)N[C@H](CCCN=C(N)N)C(=O)N[C@H](CC(C)C)C(=O)N[C@@H](CCCN=C(N)N)C(=O)N2CCC[C@H]2C(=O)N[C@H](C)C(N)=O)CCCNC(=O)[C@@H](Cc2ccc(Cl)cc2)NC1=O` was tested, and the Activity (Rattus norvegicus [12]) was “inactive”.

With `CC(=O)N[C@H]1CC(=O)NCCC(=O)N[C@@H](C(=O)N[C@@H](CO)C(=O)N[C@@H](Cc2ccc(O)cc2)C(=O)N[C@H](Cc2ccc3ccccc3c2)C(=O)N[C@H](CC(C)C)C(=O)N[C@@H](CCCN=C(N)N)C(=O)N2CCC[C@H]2C(=O)N[C@H](C)C(N)=O)CNC(=O)[C@@H](Cc2ccc(Cl)cc2)NC1=O` the Activity (Rattus norvegicus [13]) was “inactive” and the Activity (Rattus norvegicus [14]) was “Active”.

In the case of `CC(=O)N[C@H]1CC(=O)N[C@H](C)C(=O)N[C@@H](C(=O)N[C@@H](CO)C(=O)N[C@@H](Cc2ccc(O)cc2)C(=O)N[C@H](Cc2ccc3ccccc3c2)C(=O)N[C@H](CC(C)C)C(=O)N[C@@H](CCCN=C(N)N)C(=O)N2CCC[C@H]2C(=O)N[C@H](C)C(N)=O)CCCNC(=O)[C@@H](Cc2ccc(Cl)cc2)NC1=O`, the Activity (Rattus norvegicus [15]) is reported as “Weak activity” and the Activity (Rattus norvegicus [16]) is reported as “Weak activity”.
